Results as given in ChEMBL document CHEMBL1165943, “Design and synthesis of new anticancer pyrimidines with multiple-kinase inhibitory effect” (Bioorg Med Chem, 2010).

How the values were obtained:
Format in all cases: functional
[1] = system: K562; assay: Cytotoxicity against human K562 cells assessed as cell growth at 10 uM; details: Homo sapiens, K562; read-out: Activity
How it was run: (§1)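 Single-dose screen at 10 μM across the 60-cell-line panel. Cells grown in RPMI 1640 with 5% FBS and 2 mM L-glutamine, seeded at 5,000–40,000 cells/well according to doubling time, and treated 24 h later. Exposure lasted 48 h at 37 °C, 5% CO₂. Adherent cells were fixed with cold TCA, suspension cells were fixed settled, and both were stained with SRB and read at 515 nm. Growth % was recorded, with inhibition % = 100 − growth %.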

[2] = system: MOLT-4; assay: Cytotoxicity against human MOLT4 cells assessed as cell growth at 10 uM; details: Homo sapiens, MOLT-4; read-out: Activity; how it was run: as §1
[3] = system: SR; assay: Cytotoxicity against human SR cells assessed as cell growth at 10 uM; details: Homo sapiens, SR; read-out: Activity; how it was run: as §1
[4] = system: EKVX; assay: Cytotoxicity against human EKVX cells assessed as cell growth at 10 uM; details: Homo sapiens, EKVX; read-out: Activity
How it was run: (§2)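 Single-concentration screen at 10 μM across the 60-cell-line panel (nine tissue types); growth percentage recorded per cell line, with inhibition taken as 100 minus growth percentage.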

[5] = system: HOP-62; assay: Cytotoxicity against human HOP62 cells assessed as cell growth at 10 uM; details: Homo sapiens, HOP-62; read-out: Activity; how it was run: as §2
[6] = system: NCI-H226; assay: Cytotoxicity against human NCI-H226 cells assessed as cell growth at 10 uM; details: Homo sapiens, NCI-H226; read-out: Activity; how it was run: as §1
[7] = system: NCI-H322M; assay: Cytotoxicity against human NCI-H322M cells assessed as cell growth at 10 uM; details: Homo sapiens, NCI-H322M; read-out: Activity; how it was run: as §1
[8] = system: NCI-H460; assay: Cytotoxicity against human NCI-H460 cells assessed as cell growth at 10 uM; details: Homo sapiens, NCI-H460; read-out: Activity; how it was run: as §1
[9] = system: NCI-H522; assay: Cytotoxicity against human NCI-H522 cells assessed as cell growth at 10 uM; details: Homo sapiens, NCI-H522; read-out: Activity; how it was run: as §1
[10] = system: HCC 2998; assay: Cytotoxicity against human HCC2998 cells assessed as cell growth at 10 uM; details: Homo sapiens, HCC 2998; read-out: Activity; how it was run: as §2
[11] = system: HCT-116; assay: Cytotoxicity against human HCT116 cells assessed as cell growth at 10 uM; details: Homo sapiens, HCT-116; read-out: Activity; how it was run: as §2
[12] = system: HCT-15; assay: Cytotoxicity against human HCT15 cells assessed as cell growth at 10 uM; details: Homo sapiens, HCT-15; read-out: Activity; how it was run: as §2
[13] = system: HT-29; assay: Cytotoxicity against human HT-29 cells assessed as cell growth at 10 uM; details: Homo sapiens, HT-29; read-out: Activity; how it was run: as §2
[14] = system: SF-268; assay: Cytotoxicity against human SF268 cells assessed as cell growth at 10 uM; details: Homo sapiens, SF-268; read-out: Activity; how it was run: as §1
[15] = system: SF-295; assay: Cytotoxicity against human SF295 cells assessed as cell growth at 10 uM; details: Homo sapiens, SF-295; read-out: Activity; how it was run: as §1
[16] = system: SNB-75; assay: Cytotoxicity against human SNB75 cells assessed as cell growth at 10 uM; details: Homo sapiens, SNB-75; read-out: Activity; how it was run: as §1
[17] = system: U-251; assay: Cytotoxicity against human U251 cells assessed as cell growth at 10 uM; details: Homo sapiens, U-251; read-out: Activity; how it was run: as §1
[18] = system: LOX IMVI; assay: Cytotoxicity against human LOXIMVI cells assessed as cell growth at 10 uM; details: Homo sapiens, LOX IMVI; read-out: Activity; how it was run: as §1
[19] = system: Malme-3M; assay: Cytotoxicity against human MALME-3M cells assessed as cell growth at 10 uM; details: Homo sapiens, Malme-3M; read-out: Activity; how it was run: as §1
[20] = system: M14; assay: Cytotoxicity against human M14 cells assessed as cell growth at 10 uM; details: Homo sapiens, M14; read-out: Activity; how it was run: as §1
[21] = system: SK-MEL-2; assay: Cytotoxicity against human SK-MEL-2 cells assessed as cell growth at 10 uM; details: Homo sapiens, SK-MEL-2; read-out: Activity; how it was run: as §1
[22] = system: SK-MEL-5; assay: Cytotoxicity against human SK-MEL-5 cells assessed as cell growth at 10 uM; details: Homo sapiens, SK-MEL-5; read-out: Activity; how it was run: as §1
[23] = system: UACC-62; assay: Cytotoxicity against human UACC62 cells assessed as cell growth at 10 uM; details: Homo sapiens, UACC-62; read-out: Activity; how it was run: as §1
[24] = system: IGROV-1; assay: Cytotoxicity against human IGROV1 cells assessed as cell growth at 10 uM; details: Homo sapiens, IGROV-1; read-out: Activity; how it was run: as §1
[25] = system: OVCAR-3; assay: Cytotoxicity against human OVCAR-3 cells assessed as cell growth at 10 uM; details: Homo sapiens, OVCAR-3; read-out: Activity; how it was run: as §1
[26] = system: OVCAR-4; assay: Cytotoxicity against human OVCAR4 cells assessed as cell growth at 10 uM; details: Homo sapiens, OVCAR-4; read-out: Activity; how it was run: as §1
[27] = system: OVCAR-5; assay: Cytotoxicity against human OVCAR5 cells assessed as cell growth at 10 uM; details: Homo sapiens, OVCAR-5; read-out: Activity; how it was run: as §1
[28] = system: OVCAR-8; assay: Cytotoxicity against human OVCAR8 cells assessed as cell growth at 10 uM; details: Homo sapiens, OVCAR-8; read-out: Activity; how it was run: as §1
[29] = system: NCI/ADR-RES; assay: Cytotoxicity against human NCI/ADR-RES cells assessed as cell growth at 10 uM; details: Homo sapiens, NCI/ADR-RES; read-out: Activity; how it was run: as §1
[30] = system: SK-OV-3; assay: Cytotoxicity against human SKOV3 cells assessed as cell growth at 10 uM; details: Homo sapiens, SK-OV-3; read-out: Activity; how it was run: as §1
[31] = system: 786-0; assay: Cytotoxicity against human 786-0 cells assessed as cell growth at 10 uM; details: Homo sapiens, 786-0; read-out: Activity; how it was run: as §2
[32] = system: ACHN; assay: Cytotoxicity against human ACHN cells assessed as cell growth at 10 uM; details: Homo sapiens, ACHN; read-out: Activity; how it was run: as §2
[33] = system: TK-10; assay: Cytotoxicity against human TK10 cells assessed as cell growth at 10 uM; details: Homo sapiens, TK-10; read-out: Activity; how it was run: as §1
[34] = system: PC-3; assay: Cytotoxicity against human PC3 cells assessed as cell growth at 10 uM; details: Homo sapiens, PC-3; read-out: Activity; how it was run: as §1
[35] = system: DU-145; assay: Cytotoxicity against human DU145 cells assessed as cell growth at 10 uM; details: Homo sapiens, DU-145; read-out: Activity; how it was run: as §2
[36] = system: MCF7; assay: Cytotoxicity against human MCF7 cells assessed as cell growth at 10 uM; details: Homo sapiens, MCF7; read-out: Activity; how it was run: as §1
[37] = system: BT-549; assay: Cytotoxicity against human BT549 cells assessed as cell growth at 10 uM; details: Homo sapiens, BT-549; read-out: Activity; how it was run: as §2
[38] = system: T47D; assay: Cytotoxicity against human T47D cells assessed as cell growth at 10 uM; details: Homo sapiens, T47D; read-out: Activity; how it was run: as §1
[39] = system: MDA-MB-468; assay: Cytotoxicity against human MDA-MB-468 cells assessed as cell growth at 10 uM; details: Homo sapiens, MDA-MB-468; read-out: Activity; how it was run: as §1

SMILES: O=C(Nc1cc(C(F)(F)F)cc(C(F)(F)F)c1)Nc1nccc(-c2ccc(Nc3ccccc3)nc2)n1
- growth at 10 µM [1]: 93.6%
- growth at 10 µM [2]: 96.6%
- growth at 10 µM [3]: 84.6%
- growth at 10 µM [4]: 134%
- growth at 10 µM [5]: 103%
- growth at 10 µM [6]: 104%
- growth at 10 µM [7]: 144%
- growth at 10 µM [8]: 103%
- growth at 10 µM [9]: 94.3%
- growth at 10 µM [10]: 109%
- growth at 10 µM [11]: 93.2%
- growth at 10 µM [12]: 108%
- growth at 10 µM [13]: 94.4%
- growth at 10 µM [14]: 117%
- growth at 10 µM [15]: 137%
- growth at 10 µM [16]: 90.1%
- growth at 10 µM [17]: 113%
- growth at 10 µM [18]: 112%
- growth at 10 µM [19]: 151%
- growth at 10 µM [20]: 94.2%
- growth at 10 µM [21]: 101%
- growth at 10 µM [22]: 107%
- growth at 10 µM [23]: 101%
- growth at 10 µM [24]: 105%
- growth at 10 µM [25]: 124%
- growth at 10 µM [26]: 114%
- growth at 10 µM [27]: 87%
- growth at 10 µM [28]: 103%
- growth at 10 µM [29]: 108%
- growth at 10 µM [30]: 83.3%
- growth at 10 µM [31]: 112%
- growth at 10 µM [32]: 93%
- growth at 10 µM [33]: 123%
- growth at 10 µM [34]: 93.5%
- growth at 10 µM [35]: 126%
- growth at 10 µM [36]: 99.6%
- growth at 10 µM [37]: 111%
- growth at 10 µM [38]: 110%
- growth at 10 µM [39]: 108%
